The values below come from ChEMBL document CHEMBL4834395, “Azole-Based Indoleamine 2,3-Dioxygenase 1 (IDO1) Inhibitors” (J Med Chem, 2021).

In data set [1] the test system is HEK-293T. The experiment in a line: Cytotoxicity against human HEK293T cells assessed as reduction in cell viability at 200 uM after 7 hrs by DAPI staining based assay. The procedure, abridged:
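HEK 293T cells transiently transfected with hIDO1 (plus GFP plasmid), treated at 200 μM test compound with 2% final DMSO for 7 h at 37 °C; DMSO as negative control. Cells then washed in PBS, resuspended in PBS with 1 μg/mL DAPI and analysed immediately by flow cytometry to detect apoptotic cells.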

Data set [2] concerns the target T1, Indoleamine 2,3-dioxygenase 1 (Homo sapiens, UniProt P14902). Put plainly: Inhibition of recombinant human IDO1 expressed in Escherichia coli Rosetta (DE3) cells assessed as reduction in kynurenine production using L-tryptophan as substrate incubated for 20 mins by HPLC analysis.
Target sequence in this assay (P14902 whole entry): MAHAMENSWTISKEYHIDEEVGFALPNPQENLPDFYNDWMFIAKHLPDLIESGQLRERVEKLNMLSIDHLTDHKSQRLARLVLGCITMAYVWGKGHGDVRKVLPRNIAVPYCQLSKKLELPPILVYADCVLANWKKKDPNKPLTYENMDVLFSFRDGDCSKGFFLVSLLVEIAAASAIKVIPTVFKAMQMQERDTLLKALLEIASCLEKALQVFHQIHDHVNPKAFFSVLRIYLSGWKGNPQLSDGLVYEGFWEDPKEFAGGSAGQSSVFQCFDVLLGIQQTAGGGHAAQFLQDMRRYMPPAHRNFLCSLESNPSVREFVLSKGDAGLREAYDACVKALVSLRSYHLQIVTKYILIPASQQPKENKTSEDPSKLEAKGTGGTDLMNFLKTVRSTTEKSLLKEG
Data set [3] deals with T1, Indoleamine 2,3-dioxygenase 1. Put plainly: Inhibition of recombinant human IDO1 expressed in Escherichia coli Rosetta (DE3) cells assessed as reduction in kynurenine production using L-tryptophan as substrate at pH 7.4 incubated for 20 mins by HPLC analysis.
Target sequence in this assay (P14902 whole entry): as above
Data set [4] has the same target. The experiment in a line: Inhibition of human IDO1 expressed in HEK293T cells assessed as reduction in kynurenine production at 200 uM using L-tryptophan as substrate incubated for 7 hrs by HPLC analysis. It is filed as cell-based. In short, it runs like this: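 HEK 293T cells transiently transfected with full-length hIDO1 in pcDNA6/myc-His (with GFP plasmid to check efficiency); 16–18 h later replated in phenol-red-free DMEM with 10% FBS, 1 mM pyruvate, and added 500 μM L-trp. Compound at 200 μM, 2% final DMSO, 7 h at 37 °C; stopped with TCA (4% final). Kynurenine read by p-DMAB absorbance at 480 nm or by HPLC.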
Target sequence in this assay (P14902 whole entry, looked up): as the sequence (P14902 whole entry) above

Data set [5] has the same target. The experiment in a line: Inhibition of human IDO1 expressed in HEK293T cells assessed as reduction in kynurenine production using L-tryptophan as substrate incubated for 7 hrs by HPLC analysis. It is filed as cell-based.
Target sequence in this assay (P14902 whole entry): as above

Activity calls are given as the source filed them. The rule behind the calls is not given here.

Take `Cn1cncc1-c1cc(Cl)ccc1N`: in data set [1], the Activity entry was “Non-Toxic”. For the same compound, the IC50 in data set [2] was 1200 µM.

With `Oc1ccccc1-c1c[nH]cn1`, the Activity result in data set [1] is reported as “Non-Toxic”.

With `c1ccc(-c2nnn[nH]2)cc1`, the Activity entry in data set [1] is “Non-Toxic”.

Consider `c1ccc(-c2nc[nH]n2)cc1`, for which the Activity entry in data set [1] is reported as “Non-Toxic”. Moreover, the IC50 in data set [3] was 580 µM.

For `Clc1cccc(-c2nnc[nH]2)c1`, the Activity entry in data set [1] is “Non-Toxic”. In data set [2], the IC50 is 31 µM.

Consider `Clc1cccc(-c2nnn[nH]2)c1`, for which the Activity entry in data set [1] is reported as “Non-Toxic”. For the same compound, the IC50 in data set [2] was 100 µM.

Consider `Cn1cncc1-c1cc(Cl)ccc1O`, for which, in data set [1], the Activity entry is listed as “Non-Toxic”. The IC50 in data set [2] amounted to 17 µM.

Regarding `Nc1ccccc1-c1nnc[nH]1`, the Activity result in data set [1] is reported as “Non-Toxic”. Besides, the IC50 in data set [2] came to 2 µM.

Regarding `Clc1cccc(-c2cnc[nH]2)c1`, the Activity entry in data set [1] is on record as “Non-Toxic”. In data set [2], the IC50 was found to be 2.6 µM.

For the compound `c1ccc(-c2cnn[nH]2)cc1`, the Activity entry in data set [1] was “Non-Toxic”.

On to `c1ccc(-c2c[nH]cn2)cc1`, for which, in data set [1], the Activity entry is listed as “Non-Toxic”.

For `Nc1ccc(Br)cc1-c1nc[nH]n1`, the IC50 in data set [2] came out at 0.02 µM.

For the compound `Oc1ccccc1-n1ccnc1`, the Activity entry in data set [1] is “Non-Toxic”. For the same compound, the IC50 in data set [2] turned out to be 16 µM.

In the case of `Cn1cncc1-c1ccccc1N`, the Activity result in data set [1] is on record as “Non-Toxic”. In addition, in data set [2], the IC50 is 1700 µM.

With `Clc1cccc(-c2c[nH]nn2)c1`, in data set [1], the Activity entry was “Non-Toxic”. Further, the IC50 in data set [2] was 0.35 µM.

In the case of `Oc1ccc(Cl)cc1-c1nnn[nH]1`, in data set [1], the Activity result is recorded as “Non-Toxic”. Further, the IC50 in data set [2] was determined as 16 µM.

`Cn1cncc1-c1cccc(Cl)c1`: the Activity result in data set [1] is “Non-Toxic”. Moreover, in data set [2], the IC50 stood at 12.9 µM.

For the compound `Oc1ccccc1-c1c[nH]nn1`, the Activity result in data set [1] was “Non-Toxic”. Besides, the IC50 in data set [2] was 2.3 µM.

In the case of `Oc1ccc(Cl)cc1-c1c[nH]nn1`, in data set [1], the Activity result is listed as “Non-Toxic”.

For the compound `Nc1ccc(Cl)cc1-c1nnn[nH]1`, in data set [1], the Activity result is “Non-Toxic”. The IC50 in data set [2] came out at 0.22 µM.

With `Nc1ccc(Cl)cc1-n1ccnc1`, the Activity entry in data set [1] is on record as “Non-Toxic”. For the same compound, the IC50 in data set [2] turned out to be 88 µM.

As to `Oc1ccccc1-c1nnn[nH]1`, in data set [1], the Activity entry is given as “Non-Toxic”. In data set [2], the IC50 turned out to be 700 µM.

For the compound `Clc1cccc(-n2ccnc2)c1`, the Activity result in data set [1] is listed as “Non-Toxic”. In addition, in data set [2], the half-inhibitory concentration (IC50) came to 41 µM.

With `Nc1ccc(Cl)cc1-c1cnc[nH]1`, in data set [1], the Activity entry is reported as “Non-Toxic”. Also, the IC50 in data set [2] turned out to be 12.1 µM.

On to `Nc1ccccc1-n1ccnc1`, for which, in data set [1], the Activity result is on record as “Non-Toxic”. The IC50 in data set [2] was determined as 1300 µM.

Consider `Cn1cncc1-c1ccccc1O`, for which, in data set [1], the Activity entry was “Non-Toxic”. For the same compound, the concentration for half-maximal inhibition (IC50) in data set [2] worked out at 38 µM.

`Nc1ccccc1-c1cnc[nH]1`: the Activity result in data set [1] is given as “Non-Toxic”. Further, the IC50 in data set [2] was determined as 18 µM.

With `Cn1cncc1-c1ccccc1`, the Activity entry in data set [1] was “Non-Toxic”.

With `Nc1ccccc1-c1c[nH]nn1`, the Activity in data set [1] was found to be 30%. In data set [2], the IC50 was 33 µM.

For the compound `Oc1ccc(Cl)cc1-n1ccnc1`, in data set [1], the Activity entry is “Non-Toxic”. For the same compound, the IC50 in data set [2] came to 2.1 µM. Further, in data set [4], the inhibition entry is “inactive”.

With `Nc1ccccc1-c1nnn[nH]1`, the Activity entry in data set [1] is “Non-Toxic”. For the same compound, in data set [2], the IC50 came out at 5.8 µM.

With `Oc1ccccc1-c1nnc[nH]1`, the Activity result in data set [1] was “Non-Toxic”. Further, in data set [2], the IC50 was 31 µM.

For `Nc1ccc(Cl)cc1-c1nnc[nH]1`, the values for the IC50 in data set [5] and in data set [2] were 0.034 µM and 0.035 µM, respectively. Further, in data set [1], the Activity entry is “Non-Toxic”.

As for `c1ccc(-n2ccnc2)cc1`, in data set [1], the Activity result was “Non-Toxic”.

With `Oc1ccc(Cl)cc1-c1nnc[nH]1`, the Activity result in data set [1] is given as “Non-Toxic”. Besides, the IC50 in data set [2] amounted to 0.6 µM.

`Nc1ccc(Cl)cc1-c1cnn[nH]1`: the Activity in data set [1] is 30%. Also, the IC50 in data set [2] was 1.5 µM.

`Oc1ccc(Cl)cc1-c1cnc[nH]1`: the Activity entry in data set [1] is “Non-Toxic”.
